Measurements: ChEMBL document CHEMBL5058577, “EUbOPEN Chemogenomics Library 2 (Multiplex)” (2022)

Test system: U2OS
Experiment: Multiplex assay against U2OS
Format: toxicity, cell-based
Details: human
Method in brief: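 Per cents of healthy-nucleus cells form the tubulin, mitochondrial-mass and membrane-permeability phenotype values. Live cells were stained at seeding with Hoechst33342, BioTracker Green Microtubule Cytoskeleton Dye, MitoTracker Red and Annexin V Alexa Fluor 680. After compound addition they were imaged on a CQ1 microscope at 37°C and 5% CO2, and CellPathfinder machine-learning gating split them into Hoechst high-intensity objects or normal cells, normal cells into healthy, pyknosed or fragmented nuclei, and pyknosed cells into mitotic or apoptotic.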

[1] = 12 h, 1 µM, compound concentration 1 uM, replicate 1
[2] = 12 h, 1 µM, compound concentration 1 uM, replicate 2
[3] = 12 h, 10 µM, compound concentration 10 uM, replicate 1
[4] = 12 h, 10 µM, compound concentration 10 uM, replicate 2
[5] = 24 h, 1 µM, compound concentration 1 uM, replicate 1
[6] = 24 h, 1 µM, compound concentration 1 uM, replicate 2
[7] = 24 h, 10 µM, compound concentration 10 uM, replicate 1
[8] = 24 h, 10 µM, compound concentration 10 uM, replicate 2
[9] = 48 h, 1 µM, compound concentration 1 uM, replicate 1
[10] = 48 h, 1 µM, compound concentration 1 uM, replicate 2
[11] = 48 h, 10 µM, compound concentration 10 uM, replicate 1
[12] = 48 h, 10 µM, compound concentration 10 uM, replicate 2

SMILES: COc1cc2nc(N3CCN(C(=O)c4ccco4)CC3)nc(N)c2cc1OC.Cl [PRAZOSIN HYDROCHLORIDE]
- Population Apoptotic (%) [1]: 88%
- Population Fragmented Nuclei (%) [1]: 21%
- Population Healthy Nuclei (%) [1]: 70%
- Population Hoechst High Intensity Objects (%) [1]: 2%
- Population Membrane Permeable-Phenotype (%) [1]: 4%
- Population Mitochondria Different-Phenotype (%) [1]: 2%
- Population Mitotic Cells (%) [1]: 11%
- Population Normal (%) [1]: 97%
- Population Pyknosed Nuclei (%) [1]: 7%
- Population Tubulin-Different-Phenotype (%) [1]: 1%
- Total Cell Count [1]: 235
- Population Apoptotic (%) [2]: 94%
- Population Fragmented Nuclei (%) [2]: 18%
- Population Healthy Nuclei (%) [2]: 69%
- Population Hoechst High Intensity Objects (%) [2]: 1%
- Population Membrane Permeable-Phenotype (%) [2]: 5%
- Population Mitochondria Different-Phenotype (%) [2]: 7%
- Population Mitotic Cells (%) [2]: 5%
- Population Normal (%) [2]: 98%
- Population Pyknosed Nuclei (%) [2]: 12%
- Population Tubulin-Different-Phenotype (%) [2]: 8%
- Total Cell Count [2]: 159
- Population Apoptotic (%) [3]: 86%
- Population Fragmented Nuclei (%) [3]: 25%
- Population Healthy Nuclei (%) [3]: 67%
- Population Hoechst High Intensity Objects (%) [3]: 3%
- Population Membrane Permeable-Phenotype (%) [3]: 12%
- Population Mitochondria Different-Phenotype (%) [3]: 2%
- Population Mitotic Cells (%) [3]: 13%
- Population Normal (%) [3]: 96%
- Population Pyknosed Nuclei (%) [3]: 7%
- Population Tubulin-Different-Phenotype (%) [3]: 6%
- Total Cell Count [3]: 216
- Population Apoptotic (%) [4]: 72%
- Population Fragmented Nuclei (%) [4]: 15%
- Population Healthy Nuclei (%) [4]: 74%
- Population Hoechst High Intensity Objects (%) [4]: 0%
- Population Membrane Permeable-Phenotype (%) [4]: 4%
- Population Mitochondria Different-Phenotype (%) [4]: 5%
- Population Mitotic Cells (%) [4]: 27%
- Population Normal (%) [4]: 99%
- Population Pyknosed Nuclei (%) [4]: 9%
- Population Tubulin-Different-Phenotype (%) [4]: 7%
- Total Cell Count [4]: 114
- Population Apoptotic (%) [5]: 95%
- Population Fragmented Nuclei (%) [5]: 22%
- Population Healthy Nuclei (%) [5]: 69%
- Population Hoechst High Intensity Objects (%) [5]: 1%
- Population Membrane Permeable-Phenotype (%) [5]: 8%
- Population Mitochondria Different-Phenotype (%) [5]: 2%
- Population Mitotic Cells (%) [5]: 4%
- Population Normal (%) [5]: 98%
- Population Pyknosed Nuclei (%) [5]: 7%
- Population Tubulin-Different-Phenotype (%) [5]: 4%
- Total Cell Count [5]: 273
- Population Apoptotic (%) [6]: 100%
- Population Fragmented Nuclei (%) [6]: 15%
- Population Healthy Nuclei (%) [6]: 74%
- Population Hoechst High Intensity Objects (%) [6]: 0%
- Population Membrane Permeable-Phenotype (%) [6]: 10%
- Population Mitochondria Different-Phenotype (%) [6]: 5%
- Population Mitotic Cells (%) [6]: 0%
- Population Normal (%) [6]: 100%
- Population Pyknosed Nuclei (%) [6]: 10%
- Population Tubulin-Different-Phenotype (%) [6]: 9%
- Total Cell Count [6]: 188
- Population Apoptotic (%) [7]: 78%
- Population Fragmented Nuclei (%) [7]: 23%
- Population Healthy Nuclei (%) [7]: 68%
- Population Hoechst High Intensity Objects (%) [7]: 2%
- Population Membrane Permeable-Phenotype (%) [7]: 8%
- Population Mitochondria Different-Phenotype (%) [7]: 6%
- Population Mitotic Cells (%) [7]: 21%
- Population Normal (%) [7]: 97%
- Population Pyknosed Nuclei (%) [7]: 7%
- Population Tubulin-Different-Phenotype (%) [7]: 6%
- Total Cell Count [7]: 244
- Population Apoptotic (%) [8]: 85%
- Population Fragmented Nuclei (%) [8]: 13%
- Population Healthy Nuclei (%) [8]: 71%
- Population Hoechst High Intensity Objects (%) [8]: 1%
- Population Membrane Permeable-Phenotype (%) [8]: 7%
- Population Mitochondria Different-Phenotype (%) [8]: 5%
- Population Mitotic Cells (%) [8]: 14%
- Population Normal (%) [8]: 98%
- Population Pyknosed Nuclei (%) [8]: 15%
- Population Tubulin-Different-Phenotype (%) [8]: 4%
- Total Cell Count [8]: 138
- Population Apoptotic (%) [9]: 94%
- Population Fragmented Nuclei (%) [9]: 16%
- Population Healthy Nuclei (%) [9]: 74%
- Population Hoechst High Intensity Objects (%) [9]: 2%
- Population Membrane Permeable-Phenotype (%) [9]: 6%
- Population Mitochondria Different-Phenotype (%) [9]: 2%
- Population Mitotic Cells (%) [9]: 5%
- Population Normal (%) [9]: 97%
- Population Pyknosed Nuclei (%) [9]: 9%
- Population Tubulin-Different-Phenotype (%) [9]: 2%
- Total Cell Count [9]: 388
- Population Apoptotic (%) [10]: 100%
- Population Fragmented Nuclei (%) [10]: 15%
- Population Healthy Nuclei (%) [10]: 77%
- Population Hoechst High Intensity Objects (%) [10]: 1%
- Population Membrane Permeable-Phenotype (%) [10]: 7%
- Population Mitochondria Different-Phenotype (%) [10]: 7%
- Population Mitotic Cells (%) [10]: 0%
- Population Normal (%) [10]: 98%
- Population Pyknosed Nuclei (%) [10]: 7%
- Population Tubulin-Different-Phenotype (%) [10]: 5%
- Total Cell Count [10]: 266
- Population Apoptotic (%) [11]: 96%
- Population Fragmented Nuclei (%) [11]: 20%
- Population Healthy Nuclei (%) [11]: 71%
- Population Hoechst High Intensity Objects (%) [11]: 1%
- Population Membrane Permeable-Phenotype (%) [11]: 5%
- Population Mitochondria Different-Phenotype (%) [11]: 2%
- Population Mitotic Cells (%) [11]: 3%
- Population Normal (%) [11]: 98%
- Population Pyknosed Nuclei (%) [11]: 8%
- Population Tubulin-Different-Phenotype (%) [11]: 3%
- Total Cell Count [11]: 341
- Population Apoptotic (%) [12]: 94%
- Population Fragmented Nuclei (%) [12]: 15%
- Population Healthy Nuclei (%) [12]: 76%
- Population Hoechst High Intensity Objects (%) [12]: 2%
- Population Mitochondria Different-Phenotype (%) [12]: 6%
- Population Mitotic Cells (%) [12]: 5%
- Population Normal (%) [12]: 97%
- Total Cell Count [12]: 208

SMILES: COCCCN1CCC(NC(=O)c2cc(Cl)c(N)c3c2OCC3)CC1 [PRUCALOPRIDE]
- Population Apoptotic (%) [1]: 84%
- Population Fragmented Nuclei (%) [1]: 30%
- Population Healthy Nuclei (%) [1]: 63%
- Population Hoechst High Intensity Objects (%) [1]: 1%
- Population Membrane Permeable-Phenotype (%) [1]: 7%
- Population Mitochondria Different-Phenotype (%) [1]: 3%
- Population Mitotic Cells (%) [1]: 15%
- Population Normal (%) [1]: 98%
- Population Pyknosed Nuclei (%) [1]: 6%
- Population Tubulin-Different-Phenotype (%) [1]: 4%
- Total Cell Count [1]: 207
- Population Apoptotic (%) [2]: 87%
- Population Fragmented Nuclei (%) [2]: 21%
- Population Healthy Nuclei (%) [2]: 71%
- Population Hoechst High Intensity Objects (%) [2]: 0%
- Population Membrane Permeable-Phenotype (%) [2]: 12%
- Population Mitochondria Different-Phenotype (%) [2]: 7%
- Population Mitotic Cells (%) [2]: 12%
- Population Normal (%) [2]: 99%
- Population Pyknosed Nuclei (%) [2]: 7%
- Population Tubulin-Different-Phenotype (%) [2]: 8%
- Total Cell Count [2]: 110
- Population Apoptotic (%) [3]: 68%
- Population Fragmented Nuclei (%) [3]: 22%
- Population Healthy Nuclei (%) [3]: 63%
- Population Hoechst High Intensity Objects (%) [3]: 3%
- Population Membrane Permeable-Phenotype (%) [3]: 4%
- Population Mitochondria Different-Phenotype (%) [3]: 0%
- Population Mitotic Cells (%) [3]: 31%
- Population Normal (%) [3]: 96%
- Population Pyknosed Nuclei (%) [3]: 13%
- Population Tubulin-Different-Phenotype (%) [3]: 2%
- Total Cell Count [3]: 238
- Population Apoptotic (%) [4]: 47%
- Population Fragmented Nuclei (%) [4]: 13%
- Population Healthy Nuclei (%) [4]: 73%
- Population Hoechst High Intensity Objects (%) [4]: 2%
- Population Membrane Permeable-Phenotype (%) [4]: 1%
- Population Mitochondria Different-Phenotype (%) [4]: 1%
- Population Mitotic Cells (%) [4]: 52%
- Population Normal (%) [4]: 97%
- Population Pyknosed Nuclei (%) [4]: 12%
- Population Tubulin-Different-Phenotype (%) [4]: 1%
- Total Cell Count [4]: 140
- Population Apoptotic (%) [5]: 80%
- Population Fragmented Nuclei (%) [5]: 26%
- Population Healthy Nuclei (%) [5]: 65%
- Population Hoechst High Intensity Objects (%) [5]: 2%
- Population Membrane Permeable-Phenotype (%) [5]: 5%
- Population Mitochondria Different-Phenotype (%) [5]: 3%
- Population Mitotic Cells (%) [5]: 20%
- Population Normal (%) [5]: 97%
- Population Pyknosed Nuclei (%) [5]: 8%
- Population Tubulin-Different-Phenotype (%) [5]: 5%
- Total Cell Count [5]: 247
- Population Fragmented Nuclei (%) [6]: 23%
- Population Healthy Nuclei (%) [6]: 69%
- Population Hoechst High Intensity Objects (%) [6]: 1%
- Population Membrane Permeable-Phenotype (%) [6]: 8%
- Population Mitochondria Different-Phenotype (%) [6]: 4%
- Population Normal (%) [6]: 98%
- Population Pyknosed Nuclei (%) [6]: 7%
- Population Tubulin-Different-Phenotype (%) [6]: 7%
- Total Cell Count [6]: 132
- Population Apoptotic (%) [7]: 87%
- Population Fragmented Nuclei (%) [7]: 23%
- Population Healthy Nuclei (%) [7]: 64%
- Population Hoechst High Intensity Objects (%) [7]: 4%
- Population Membrane Permeable-Phenotype (%) [7]: 5%
- Population Mitochondria Different-Phenotype (%) [7]: 2%
- Population Mitotic Cells (%) [7]: 12%
- Population Normal (%) [7]: 95%
- Population Pyknosed Nuclei (%) [7]: 12%
- Population Tubulin-Different-Phenotype (%) [7]: 4%
- Total Cell Count [7]: 280
- Population Apoptotic (%) [8]: 77%
- Population Fragmented Nuclei (%) [8]: 12%
- Population Healthy Nuclei (%) [8]: 76%
- Population Hoechst High Intensity Objects (%) [8]: 1%
- Population Membrane Permeable-Phenotype (%) [8]: 3%
- Population Mitotic Cells (%) [8]: 22%
- Population Normal (%) [8]: 98%
- Population Pyknosed Nuclei (%) [8]: 11%
- Population Tubulin-Different-Phenotype (%) [8]: 3%
- Total Cell Count [8]: 161
- Population Apoptotic (%) [9]: 85%
- Population Fragmented Nuclei (%) [9]: 20%
- Population Healthy Nuclei (%) [9]: 73%
- Population Hoechst High Intensity Objects (%) [9]: 3%
- Population Membrane Permeable-Phenotype (%) [9]: 3%
- Population Mitochondria Different-Phenotype (%) [9]: 1%
- Population Mitotic Cells (%) [9]: 14%
- Population Normal (%) [9]: 96%
- Population Pyknosed Nuclei (%) [9]: 6%
- Population Tubulin-Different-Phenotype (%) [9]: 3%
- Total Cell Count [9]: 352
- Population Apoptotic (%) [10]: 86%
- Population Healthy Nuclei (%) [10]: 67%
- Population Hoechst High Intensity Objects (%) [10]: 2%
- Population Membrane Permeable-Phenotype (%) [10]: 11%
- Population Mitochondria Different-Phenotype (%) [10]: 6%
- Population Mitotic Cells (%) [10]: 13%
- Population Normal (%) [10]: 97%
- Population Pyknosed Nuclei (%) [10]: 11%
- Population Tubulin-Different-Phenotype (%) [10]: 9%
- Total Cell Count [10]: 199
- Population Apoptotic (%) [11]: 88%
- Population Fragmented Nuclei (%) [11]: 17%
- Population Healthy Nuclei (%) [11]: 69%
- Population Hoechst High Intensity Objects (%) [11]: 1%
- Population Membrane Permeable-Phenotype (%) [11]: 5%
- Population Mitochondria Different-Phenotype (%) [11]: 2%
- Population Mitotic Cells (%) [11]: 11%
- Population Normal (%) [11]: 98%
- Population Pyknosed Nuclei (%) [11]: 12%
- Population Tubulin-Different-Phenotype (%) [11]: 2%
- Total Cell Count [11]: 347
- Population Apoptotic (%) [12]: 90%
- Population Fragmented Nuclei (%) [12]: 11%
- Population Healthy Nuclei (%) [12]: 79%
- Population Membrane Permeable-Phenotype (%) [12]: 3%
- Population Mitochondria Different-Phenotype (%) [12]: 3%
- Population Mitotic Cells (%) [12]: 9%
- Population Pyknosed Nuclei (%) [12]: 9%
- Population Tubulin-Different-Phenotype (%) [12]: 1%
- Total Cell Count [12]: 245
